Measured values pooled from the literature.
Protocols differ between the studies behind these lines.
Target: Serine/threonine-protein kinase 16 (STK16, Homo sapiens, UniProt O75716)

SMILES	test	setting	remaining binding
COc1cnc(Nc2cccc(S(N)(=O)=O)c2)nc1N1CCN(c2ccccc2)C(=O)C1	binding, competition with immobilised ligand	1 µM	30%
c1cnn2ncc(-c3ccnc(N4CCC45COC5)n3)c2c1	binding	1 µM	78%
O=C(N1CCS(=O)(=O)CC1)N1C[C@H](c2ccc(OC(F)(F)F)cc2)C[C@H](c2nc(C3CC3)no2)C1	cell-free assay, competition with immobilised ligand	1 µM	100%
CN(C)c1ncc(F)c(-c2cnn3ncccc23)n1	binding	1 µM	87%
Cc1cc(C)c(-n2ccn3nc(-c4cccnc4)cc23)cc1NC(=O)c1cc(C#N)cc(S(F)(F)(F)(F)F)c1	cell-free assay, competition with immobilised ligand	0.1 µM	64.3%
FC(F)(F)Oc1cccc(-c2cnc3ccc(-c4ccncc4)nn23)c1	binding, competition with immobilised ligand	5 µM	40%
O=C(NCCCN1CCOCC1)c1ccc(Nc2nccc(-c3cc4ccccc4s3)n2)cc1	binding, competition with immobilised ligand	1 µM	32%
CN(CCCC(F)(F)F)c1nccc(-c2cnn3ncccc23)n1	binding	1 µM	79%
O=C(Nc1c[nH]nc1C(=O)NC1CCNCC1)c1cc(F)cc(F)c1	binding, competition with immobilised ligand	1 µM	100%
CNC(=O)[C@@H]1CC[C@@H](n2c(-c3ccc4cnccc4c3)nc3ccc(C(=O)NCc4cccc(C(N)=O)c4)cc32)C1	binding, competition with immobilised ligand	1 µM	100%
N[C@@H]1CCN(c2nccc(-c3cnn4ncccc34)n2)C1	binding	1 µM	100%
CCc1ccccc1C(=O)Nc1n[nH]c2c(C)c(F)c(C3C(C#N)=C(C)N(C)C(C)=C3C#N)cc12	cell-free assay, competition with immobilised ligand	1 µM	79%
O=C(c1ccc(Nc2nccc(-c3cc4ccccc4s3)n2)cc1)N1CCC(N2CCCC2)CC1	binding, competition with immobilised ligand	1 µM	18%
CCCCN(CCCC)C(=O)CN1C[C@H](c2cc(OC)c3c(c2)OCO3)[C@@H](C(=O)O)[C@@H]1CC(C)(C)CCC	cell-free assay, competition with immobilised ligand	1 µM	100%
CN(C)c1nccc(-c2cnc3ncccn23)n1	binding	1 µM	92%
C=CC(=O)N1CCC(C(=O)NCC(=O)N2CCN(c3nc(-c4cnc(N)nc4C(F)F)nc(N4CCOCC4)n3)CC2)CC1	binding, competition with immobilised ligand	1 µM	92%
CN(C)C(=O)Cn1cc(-c2nc([C@@](C)(c3ccc(-c4cnc(N)nc4)cc3)C3CC3)no2)cn1	cell-free assay, competition with immobilised ligand	1 µM	100%
F[C@@H]1CCN(c2nccc(-c3cnn4ncccc34)n2)C1	binding	1 µM	100%
Cc1cnc(Nc2ccc(C(=O)N3CCC(N4CCCC4)CC3)cc2)nc1-c1cc2ccccc2s1	binding, competition with immobilised ligand	1 µM	3.4%
CN(C)CC#Cc1ccc(OCCCc2sc(N3CCc4cccc(C(=O)Nc5nc6ccccc6s5)c4C3)nc2C(=O)O)c(F)c1	cell-free assay, competition with immobilised ligand	1 µM	92%
COc1ncc2cc3ccccc3nc2c1C#N	cell-free assay, competition with immobilised ligand	5 µM	90%
